Measured values from ChEMBL document CHEMBL4732188, “SARs of a novel series of s-triazine compounds targeting vimentin to induce methuotic phenotype” (Eur J Med Chem, 2021).
Activity calls are given as the source filed them. The rule behind the calls is not given here.

What was measured:
U-87 MG = assay: Antiproliferative activity against human U87 cells assessed as reduction in cell growth incubated for 4 days by cell-titer glo assay; assay type: functional, cell-based, U-87MG ATCC; conditions: 96 h
Summary of the method: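 Cells grown in RPMI1640 with 10% FBS, 2 mM glutamine and penicillin-streptomycin at 37 °C, 5% CO₂. Viability read as ATP by CellTiter-Glo luminescence. IC50 as mean ± SD from triplicate experiments.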

U-87MG ATCC [1] = assay: Induction of vacuolization in human U87 cells at 1 uM by microscopic analysis
Vimentin (Homo sapiens) = Vimentin (Homo sapiens) (UniProt P08670); assay: Binding affinity to vimentin in human U87 cells at 100 nM incubated for 2 hrs by MALDI-MS/MS analysis; assay type: cell-based
Summary of the method: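 Live U87 cells treated with the alkyne photoaffinity probe at 100 nM (DMSO control), then UV irradiated (315-385 nm, 30 min) through the flask bottom. Lysed in Hepes buffer pH 7.5 and click-reacted with biotin-N₃ (1 mM CuSO₄, 1 mM TCEP). Streptavidin-agarose enrichment, 10% SDS-PAGE separation, then LC-MS/MS identification.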

U-87MG ATCC [2] = assay: Induction of vacuolization in human U87 cells at 31.6 nM incubated for 4 days by microscopic analysis; assay type: functional, cell-based; conditions: time 4.0 day
Summary of the method: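 Cytoplasmic vacuolization was first screened visually by microscope in U87 cells treated with each compound at 1. Positive compounds were then titrated down to 0.01. Each was scored by its minimal effective concentration: 5 if vacuoles were significant at 10 nM, 4 at 31.6 nM, and so on downward.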

U-87MG ATCC [3] = assay: Induction of methuosis in human U87 cells assessed as macropinocytosis by measuring cytoplasmic vacuolization at 10 nM incubated for 24 hrs by […] staining based confocal microscopic analysis; assay type: functional, cell-based
Summary of the method: (§1)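 U87 cells were cultured in RPMI1640 with 10% FBS at 37 °C, 5% CO₂, and compound-treated for 24 h across 0.01-10. Cytoplasmic vacuolization was imaged by microscopy, with time-lapse confocal tracking of vesicle movement, vacuole fusion, cell rounding and disintegration. Macropinocytic origin was checked by lucifer yellow uptake and by staining with ER and Golgi markers.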

U-87MG ATCC [4] = assay: Induction of methuosis in human U87 cells assessed as increase in number of cytoplasmic vacuoles at 10 nM measured after 24 hrs by […] staining based microscopic analysis; assay type: functional, cell-based; summary of the method: as §1
U-87MG ATCC [5] = assay: Induction of methuosis in human U87 cells assessed as increase in accumulation of small vesicles at 10 nM measured after 24 hrs by […] staining based microscopic analysis; assay type: functional, cell-based; summary of the method: as §1
U-87MG ATCC [6] = assay: Induction of methuosis in human U87 cells assessed as rounded cytoplasmic vacuoles at 10 nM measured after 24 hrs by […] staining based microscopic analysis; assay type: functional, cell-based; summary of the method: as §1
U-87MG ATCC [7] = assay: Induction of methuosis in human U87 cells assessed as increase in size of cytoplasmic vacuoles at 10 nM measured after 24 hrs by […] staining based microscopic analysis; assay type: functional, cell-based; summary of the method: as §1
U-87MG ATCC [8] = assay: Induction of methuosis in human U87 cells assessed as disintegrated cytoplasmic vacuoles at 10 nM measured after 24 hrs by […] staining based microscopic analysis; assay type: functional, cell-based; summary of the method: as §1
U-87MG ATCC [9] = assay: Induction of methuosis in human U87 cells assessed as increase in intracellular vacuolization in para nuclear region at 10 nM measured < 2 hrs by microscopic analysis; assay type: functional, cell-based; conditions: time hrs <2
NCI-H522 = assay: Induction of vacuolization in human NCI-H522 cells at 100 nM by microscopic analysis; assay type: functional, cell-based
HCT-15 = assay: Induction of vacuolization in human HCT-15 cells at 100 nM by microscopic analysis; assay type: functional, cell-based
SK-MEL-28 = assay: Induction of vacuolization in human SK-MEL-28 cells at 100 nM by microscopic analysis; assay type: functional, cell-based
HepG2 = assay: Induction of vacuolization in human HepG2 cells at 100 nM by microscopic analysis; assay type: functional, cell-based
LNCaP = assay: Induction of vacuolization in human LNCaP cells at 100 nM by microscopic analysis; assay type: functional, cell-based
OVCAR-3 = assay: Induction of vacuolization in human OVCAR-3 cells at 100 nM by microscopic analysis; assay type: functional, cell-based

Sequence of Vimentin (Homo sapiens) (P08670 whole entry): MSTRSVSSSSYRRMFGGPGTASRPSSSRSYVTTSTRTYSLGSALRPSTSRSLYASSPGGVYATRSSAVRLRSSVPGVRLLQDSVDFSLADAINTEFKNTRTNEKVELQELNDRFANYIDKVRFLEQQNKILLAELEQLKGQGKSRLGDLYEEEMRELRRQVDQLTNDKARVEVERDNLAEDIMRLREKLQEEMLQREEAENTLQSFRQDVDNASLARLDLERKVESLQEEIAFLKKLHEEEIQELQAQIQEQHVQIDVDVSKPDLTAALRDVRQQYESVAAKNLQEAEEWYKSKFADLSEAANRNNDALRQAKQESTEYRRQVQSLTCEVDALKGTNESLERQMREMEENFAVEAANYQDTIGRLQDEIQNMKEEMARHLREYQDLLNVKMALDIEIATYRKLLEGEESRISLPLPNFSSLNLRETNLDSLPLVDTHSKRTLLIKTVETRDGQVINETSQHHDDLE

Compound | IC50 (U-87 MG) [nM] | Activity (U-87MG ATCC [1]) | also measured
O=C(Nc1ccc(F)cc1)Nc1ccc(Nc2nc(/C=C/c3cccc([N+](=O)[O-])c3)nc(N3CCOCC3)n2)cc1 | 1110 | Active | 
CN(C)C(=O)c1ccc(NC(=O)Nc2ccc(Nc3nc(/C=C/c4ccccc4)nc(N4CCOCC4)n3)cc2)cc1 | 530 | Active | 
O=C(Nc1ccc(Nc2nc(/C=C/c3ccc(Cl)cc3)nc(N3CCOCC3)n2)cc1)Nc1cccc(F)c1 | 4410 | Active | 
CN1CCN(c2nc(/C=C/c3cccc([N+](=O)[O-])c3)nc(Nc3ccc(NC(=O)Nc4ccc(Cl)cc4)cc3)n2)CC1 | 1210 | inactive | 
O=C(Nc1ccc(Nc2nc(/C=C/c3ccccc3)nc(N3CCOCC3)n2)cc1)Nc1ccc(C(=O)NCCN2CCOCC2)cc1 | 550 | Active | 
O=C(Nc1ccc(Cl)cc1)Nc1ccc(Nc2nc(/C=C/c3cccc([N+](=O)[O-])c3)nc(N3CC(O)C3)n2)cc1 | 1320 | inactive | 
CN(C)CCNC(=O)c1ccc(NC(=O)Nc2ccc(Nc3nc(/C=C/c4ccccc4)nc(N4CCOCC4)n3)cc2)cc1 | 2480 | Active | 
CN1CCN(C(=O)c2ccc(NC(=O)Nc3ccc(Nc4nc(/C=C/c5ccccc5)nc(N5CCOCC5)n4)cc3)cc2)CC1 | 230 | Active | 
C#CCCC1(CCNC(=O)c2ccc(NC(=O)Nc3ccc(Nc4nc(/C=C/c5ccccc5)nc(N5CCOCC5)n4)cc3)cc2)N=N1 |  |  | Activity (Vimentin (Homo sapiens)): Active; Activity (U-87MG ATCC [2]): Active
O=C(Nc1ccc(Cl)cc1)Nc1ccc(Nc2nc(/C=C/c3ccccc3)nc(N3CCOCC3)n2)cc1 | 4790 | Active | Activity (U-87MG ATCC [3]): Active; Activity (U-87MG ATCC [4]): Active; Activity (U-87MG ATCC [5]): Active; Activity (U-87MG ATCC [6]): Active; Activity (U-87MG ATCC [7]): Active; Activity (U-87MG ATCC [2]): Active; Activity (U-87MG ATCC [8]): Active; Activity (U-87MG ATCC [9]): Active
O=C(Nc1ccc(F)cc1)Nc1ccc(Nc2nc(/C=C/c3cccc(Cl)c3)nc(N3CCOCC3)n2)cc1 | 1330 | Active | 
O=C(Nc1ccc(Cl)cc1)Nc1cccc(Nc2nc(/C=C/c3cccc(Cl)c3)nc(N3CCOCC3)n2)c1 | 2200 | inactive | 
O=C(Nc1ccc(Cl)cc1)Nc1ccc(Nc2nc(/C=C/c3cccc([N+](=O)[O-])c3)nc(N3CCOCC3)n2)cc1 | 1710 | Active | Activity (NCI-H522): Active; Activity (HCT-15): Active; Activity (SK-MEL-28): Active; Activity (HepG2): Active; Activity (LNCaP): Active; Activity (OVCAR-3): Active
CN(C)c1nc(/C=C/c2cccc([N+](=O)[O-])c2)nc(Nc2ccc(NC(=O)Nc3ccc(Cl)cc3)cc2)n1 | 5120 | inactive | 
O=C(Nc1ccc(Cl)cc1)Nc1cccc(Nc2nc(/C=C/c3cccc([N+](=O)[O-])c3)nc(N3CCOCC3)n2)c1 | 3660 | inactive | 
O=C(Nc1ccc(F)cc1)Nc1ccc(Nc2nc(/C=C/c3ccc(Cl)cc3)nc(N3CCOCC3)n2)cc1 | 2500 | Active | 
O=C(Nc1ccc(Cl)cc1)Nc1ccc(Nc2nc(/C=C/c3cccc([N+](=O)[O-])c3)nc(N3CCCC3)n2)cc1 | 4470 | inactive | 
O=C(Nc1ccc(Nc2nc(/C=C/c3ccccc3)nc(N3CCOCC3)n2)cc1)Nc1ccc(C(=O)NCCN2CCCC2)cc1 | 1430 | Active | 
O=C(Nc1ccc(Nc2nc(/C=C/c3ccccc3)nc(N3CCOCC3)n2)cc1)Nc1ccc(C(=O)NCCN2CCCCC2)cc1 | 1110 | Active | 
O=C(Nc1ccc(Cl)cc1)Nc1cccc(Nc2nc(/C=C/c3ccccc3)nc(N3CCOCC3)n2)c1 | 1000 | inactive | 
CN(C)CCCNC(=O)c1ccc(NC(=O)Nc2ccc(Nc3nc(/C=C/c4ccccc4)nc(N4CCOCC4)n3)cc2)cc1 | 2310 | Active | 
O=C(Nc1ccc(F)cc1)Nc1ccc(Nc2nc(/C=C/c3ccccc3)nc(N3CCOCC3)n2)cc1 | 4750 | Active | 
CC1CCN(C(=O)c2ccc(NC(=O)Nc3ccc(Nc4nc(/C=C/c5ccccc5)nc(N5CCOCC5)n4)cc3)cc2)CC1 | 870 | Active | 
